S1P4 antag – S1P4 receptor antagonists, primary screen, cell-based; Sphingosine 1-phosphate receptor 4 (Homo sapiens), O95977; S1P4-expressing cells, antagonist mode, reporter read-out; inhibition, % at 4.98 µM; 220,000 compounds, 0.26% hits; AID 1510, 2009; in the data active = inhibition above about 29%;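 also: 0% = wells stimulated with agonist and 100% = vehicle wells without agonist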
Target sequence (O95977 whole entry, looked up): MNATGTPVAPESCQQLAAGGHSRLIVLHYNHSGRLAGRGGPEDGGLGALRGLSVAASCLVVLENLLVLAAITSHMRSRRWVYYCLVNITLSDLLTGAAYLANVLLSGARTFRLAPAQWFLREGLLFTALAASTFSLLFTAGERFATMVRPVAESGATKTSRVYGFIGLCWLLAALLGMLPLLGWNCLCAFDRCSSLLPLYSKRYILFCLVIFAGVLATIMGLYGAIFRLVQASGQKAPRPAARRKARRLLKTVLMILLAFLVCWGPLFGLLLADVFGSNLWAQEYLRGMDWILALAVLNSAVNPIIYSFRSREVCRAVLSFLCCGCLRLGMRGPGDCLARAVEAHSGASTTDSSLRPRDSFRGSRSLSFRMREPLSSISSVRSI
MDM2 E3 inh – MDM2-luciferase reporter signal enhancers, primary screen, MDM2 E3 ligase inhibitor project, cell-based, luminescence, 1536-well. 210,000 compounds, 0.11% hits. cell-based MDM2 ubiquitination luciferase reporter, 2 h; 0 = plate control, 100 = twice control, blank-subtracted. AID 1230, 2008. signal enhancement, % at 5 µM;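 active = signal enhancement of 30% or more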;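 also: luminescence tracks abundance of the self-degrading MDM2-luciferase fusion protein; higher signal means inhibition of MDM2 E3 ligase activity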
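Buffer or medium: Cells held in DMEM | Assay system: Stable mammalian line carrying autodegrading MDM2–luciferase fusion reporter | Quantity: 2000 cells/well | Times: 4 h settle plus 2 h compound, 37 °C | Doses: One concentration, 5 µM, with 0.2% DMSO | Technique: Luminescence with SteadyLite reagent, 15 min at room temperature | Benchmarks: Plate controls and plate blanks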
L major viab – Leishmania major promastigote growth inhibition, primary screen; 200,000 compounds, 9% hits; inhibition, % at 10 µM; Leishmania major promastigotes, resazurin fluorescence viability; in the data active = inhibition above about 50%;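 also: promastigotes grown with compound for 44 hours at 28 °C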
S1P3 antag – S1P3 receptor antagonists, primary screen, cell-based; Sphingosine 1-phosphate receptor 3 (Homo sapiens), Q99500; inhibition, % at 4.98 µM; CHO S1P3 NFAT-BLA reporter, FRET fluorescence, antagonist mode; 170,000 compounds, 0.27% hits;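 active = inhibition above the plate cutoff, the mean inhibition of test wells on that plate plus 3 SD, cut at about 28% in these data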;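 also: cells challenged with S1P at its EC80 of 0.8 µM; blue over green emission ratio from cleaved BLA substrate after 4 h stimulation; 0% = S1P-stimulated wells and 100% = unstimulated DMSO-only wells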
S1P4 agonist – S1P4 receptor agonists, primary screen, cell-based. activation, % at 4.98 µM. 220,000 compounds, 0.35% hits. Sphingosine 1-phosphate receptor 4 (Homo sapiens), O95977. S1P4-expressing cell line, agonist reporter assay; in the data active = activation above about 11%;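 also: 0% = DMSO vehicle and 100% = reference agonist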
* hit, by the source's call; · = no result given. Shown is part of a subset that was picked to be rich in hits.

SMILES	S1P4 antag	MDM2 E3 inh	L major viab	S1P3 antag	S1P4 agonist
Cc1cc(NCCCn2ccnc2)n2ncc(-c3ccccc3)c2n1	-14	-74	89*	-14	9
CC1CC(C)CN(c2ccc(-n3cnnn3)cc2[N+](=O)[O-])C1 (stereo not given)	-12	-12	11	·	-2
Cc1ccccc1Nc1cc(C)c2c(O)cccc2n1	12	·	75*	10	0
CC(C)(Oc1ccc(Cl)cc1)C(=O)N(Cc1ccccc1)c1ccccn1	-12	-7	87*	-7	0
Cc1ccc(S(=O)(=O)/N=C2/C=C(Sc3ncn[nH]3)C(=O)c3ccccc32)cc1	-7	5	100*	-15	6
S=c1[nH]nc(-c2ccc3ncccc3c2)n1-c1ccc2c(c1)OCCO2	-2	1	91*	1	0
Cc1cc(Nc2cccc(F)c2)nc(NCc2ccccc2)n1	-11	-8	100*	19	0
OCCCN=c1cc(-c2ccccc2)oc2ccc(Cl)cc12	-9	-24	100*	·	-3
Cc1ccc(O)c(C(=O)c2cnc3c(c2)c(=O)n(C)c(=O)n3C)c1	-27	-15	-3	-1	0
COc1ccccc1Oc1ccc(Oc2ccccc2OC)cc1	1	2	3	-18	2
O=C(O)c1ccccc1C(=O)c1ccc2c(c1)N(Cc1ccc(Cl)c(Cl)c1)C(=O)CO2	3	-16	100*	-20	-1
CC(C)(C)[C@@H]1C=C(C(=O)NC2CC2)O[C@H](OCc2ccc(CO)cc2)C1	-5	·	99*	-8	0
CC(NC(=S)Nc1c(Br)cccc1OC(F)F)C(C)(C)C (stereo not given)	9	7	60*	-4	0
Cc1cccc(NC(=O)c2sc3nc4c(c(-c5cccs5)c3c2N)CN(C)CC4)c1	15	-9	56*	·	-4
CCCCOc1ccc(C(O)C(CN2CCOCC2)c2ccccc2)cc1 (stereo not given)	2	-3	·	-5	-2
O=S(=O)(c1ccccc1)n1ccc2cccnc21	1	-12	-1	·	1
N#Cc1ccc(OCC(=O)N/N=C2/CC(c3ccccc3)Oc3ccccc32)cc1 (stereo not given)	2	-1	53*	-7	0
CCCCCCCn1ccc(=N)cc1	-16	-37	38	·	-3
CCOC(=O)/C(=C\c1ccc(Cl)cc1)c1nc2sc(C)c(C)c2c(=O)[nH]1	3	-3	100*	4	0
Cc1cccc(-n2cc(-c3ccccc3)c3c(NN4CCOCC4)ncnc32)c1	-2	-4	63*	-2	3
O=C(c1cccc(F)c1)N1CCC(c2nc3ccccc3s2)CC1	15	-12	4	-8	-1
COc1cc(/C=N/NC(=O)Cc2cccs2)c([N+](=O)[O-])cc1OC	-11	-8	29	0	-3
COc1cnc(-c2ccccn2)nc1Sc1cccc(Cl)c1	-20	-16	100*	·	0
NC(=S)c1cc2cc(Cl)ccc2oc1=O	6	-4	·	1	0
O=C(NC1(C(F)(F)F)N=C2SCCN2C1=O)c1ccccc1F (stereo not given)	-7	-5	·	-14	1
SMILES	S1P4 antag	MDM2 E3 inh	L major viab	S1P3 antag	S1P4 agonist
CCOc1cc(/C=C2\SC(=N)N(c3nccs3)C2=O)ccc1OCCN1CCOCC1	6	-11	97*	5	0
CCCCNc1oc(-c2ccc(OC)cc2)nc1S(=O)(=O)c1ccccc1	9	-14	2	·	-1
Cc1onc(-c2ccccc2Cl)c1C(=O)OCC(=O)Nc1cccc(S(=O)(=O)N2CCOCC2)c1	4	-2	64*	-11	-1
OC(COc1ccc(Cl)cc1)CN1C2=NCCCN2c2ccccc21 (stereo not given)	-19	-7	63*	-37	-1
CCOCCCNC(=O)c1ccccc1OC1CCN(S(C)(=O)=O)CC1	9	2	-3	-10	0
S=C(NCCCN1CCOCC1)Nc1ccc(Cl)cc1Cl	-15	0	99*	-5	1
Cc1ccc2c(c1)Oc1ccc([N+](=O)[O-])cc1C(=O)N2	-11	-4	-4	-1	1
Cc1ccc(C)c(OCCn2c(=O)c3c(ncn3C3CCCC3)n(Cc3ccccc3)c2=O)c1	-13	-5	96*	-1	-1
COc1cccc(C2=NOC(C(=O)NC3CCCCC3)C2)c1 (stereo not given)	3	-9	-3	15	1
CCN(CC)c1ccc(/C=N/N2CCN(Cc3ccccc3)CC2)c(O)c1	-11	-15	92*	1	-1
COCC(=O)NC1CC2CCCC(C1)N2Cc1ccccc1 (stereo not given)	6	-14	0	9	-1
COc1cc(OC)c(-c2nnc(-c3ccc(OC)c(OC)c3OC)o2)cc1OC	-11	-18	56*	7	1
N#CNC1=NCN(Cc2ccccc2)CN1	-2	-2	-5	-32	-1
CC(=O)NC1(C(F)(F)F)C(=O)Nc2c1c(=O)[nH]c(=O)n2CC(C)C (stereo not given)	9	·	-7	7	1
COc1ccc(S(=O)(=O)Nc2ccc(S(=O)(=O)Nc3nc(C)cc(C)n3)cc2)cc1OC	-3	-21	-9	-13	1
O=C(Nc1ccccc1-c1ccccc1)C1CCCC1	-32	-5	0	-5	2
O=C(CC1Nc2ccccc2NC1=O)NCc1cccnc1 (stereo not given)	-14	-8	-1	102*	1
CCOC(=O)N1CCC(N2CCN(S(=O)(=O)c3ccc(OC)cc3)CC2)CC1	10	-8	-4	3	-1
O=C(c1ccc2c(c1)OCO2)N(CC1CCCO1)C1(C(=O)NC2CCCC2)CCCCC1 (stereo not given)	-19	-1	5	·	2
COc1ccc(-c2nc(NC(=O)c3ccc(OCC(=O)Nc4ccc(F)cc4)c(OC)c3)sc2C)cc1	-7	3	69*	10	1
CCOC(=O)c1c(C)oc2c1c(C(c1cccnc1)N1CCCCC1)c(O)c1ccccc12 (stereo not given)	-4	-9	98*	·	-1
COc1ccc(S(=O)(=O)N(CC(=O)NCC2CCCO2)c2ccc(F)cc2)cc1OC (stereo not given)	4	2	-2	·	-2
COc1ccc2nc(NCc3ccccc3)[nH]c2c1	10	-10	26	-3	1
COc1cccc(C2CCCN2Cc2nc(-c3cnccn3)no2)c1 (stereo not given)	-21	15	-7	-13	2
